{"source": "PubChem BioAssay AID651723", "about": "(Broad Institute, 2012)", "note": "Screen size: about 350,000 compounds; about 740 (0.21%) were called active. The full list was thinned out, with actives kept by preference. Values without a mark were called inactive.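 The calls were made as follows: active = every replicate reaching activation of at least 50%, whatever the mean replicate activation; inconclusive = replicates that disagree or another doubt; inactive = the rest.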"}
{"assay": "increased acetylated PGC1a in cells – cell-based, U2OS, AlphaScreen, signal-increasing mode, PGC1a modulator project, primary screen (AID 651723)", "details": "U2OS PGC1a acetylation AlphaScreen, overnight; at 15.6 µM; hits give high values", "how_it_was_run": "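System: flag-PGC1a/GCN5 U2OS cells / Input: 7000 cells/well / Compound: single test concentration per compound / Incubation: overnight compound treatment, 37 °C / Technique: AlphaScreen on lysates with anti-acetyl-lysine antibody, acceptor and donor beads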"}
{"smiles": "COc1ccc(C2CC(c3cccs3)=NN2c2nc(C)c(C(C)=O)s2)cc1OC", "note": "(stereo not given)", "activation": "83.1% (active)"}
{"smiles": "Cc1nc(Nc2ccc3c(c2)OCCO3)c2nnn(Cc3ccccc3Cl)c2n1", "activation": "-56.2%"}
{"smiles": "Clc1ccc(-c2nnc(-c3ccccc3)nc2N2CCSCC2)cc1", "activation": "80.9% (active)"}
{"smiles": "CN1CCc2c(sc3c2c(NCc2ccco2)nc2nnnn23)C1", "activation": "-44.7%"}
{"smiles": "CC(C)C#Cc1cnc2c(c1)C(=O)N([C@@H](C)CO)C[C@@H](C)[C@@H](CN(C)C(=O)CN1CCOCC1)O2", "activation": "-58.3%"}
{"smiles": "O=C(CSc1nnc(Cn2cnc3ccccc32)o1)c1ccccc1", "activation": "59.8% (active)"}
{"smiles": "CCc1ccc(NC(=O)Nc2ccncc2)cc1", "activation": "-48.9%"}
{"smiles": "Cc1cc(C)c(S(=O)(=O)NCC2CCC(C(=O)NCc3ccc4c(c3)OCO4)CC2)c(C)c1", "note": "(stereo not given)", "activation": "-43.2%"}
{"smiles": "COc1ccc(-c2cc(=O)c3c(O)cc(O[C@@H]4O[C@H](CO[C@@H]5O[C@@H](C)[C@H](O)[C@@H](O)[C@H]5O)[C@@H](O)[C@H](O)[C@H]4O)cc3o2)cc1O", "activation": "-49.5%"}
{"smiles": "Cc1cccc(CS(=O)(=O)c2ncc(Cl)c(C(=O)Nc3ccc(F)cc3)n2)c1", "activation": "138% (active)"}
{"smiles": "O=C1CN(S(=O)(=O)Cc2ccccc2)C[C@@H]2[C@@H](c3ccc(C#Cc4cccc(F)c4)cc3)[C@@H](CO)N12", "activation": "60.3% (active)"}
{"smiles": "COc1ccc(S(=O)(=O)N2CCN(C(=O)c3cccs3)CC2)cc1OC", "activation": "-44%"}
{"smiles": "Cc1cccc(C2C3=C(CCCC3=O)N=C3c4ccccc4C(=O)C32)c1", "note": "(stereo not given)", "activation": "80% (active)"}
{"smiles": "CCN(CC)C(=O)c1ccc(O)c(OC)c1", "activation": "-55.9%"}
{"smiles": "COc1ccc(Oc2c(Cl)cnn(-c3ccccc3)c2=O)cc1", "activation": "112% (active)"}
{"smiles": "Cc1nc2ccccc2c(=O)n1NC(=O)c1ccc(Cl)c([N+](=O)[O-])c1", "activation": "-44.8%"}
{"smiles": "O=C(NCc1ccccc1)C(c1ccccc1)N(C(=O)c1csnn1)c1ccc(F)cc1", "note": "(stereo not given)", "activation": "85.7% (active)"}
{"smiles": "CCCCC(=O)Nc1ccc(C(=O)NCCCn2ccnc2)cc1", "activation": "71.6% (active)"}
{"smiles": "COc1cc(NC(=O)c2[nH]cnc2C(N)=O)cc(C(=O)Nc2cccc(C(F)(F)F)c2)c1", "activation": "-62.8%"}
{"smiles": "CC/C(=N\\NC(=O)c1ccccc1Cl)c1ccc(Br)s1", "activation": "-82.8%"}
{"smiles": "CC(=O)NC1CCN(CC(=O)Nc2nccs2)CC1", "activation": "-50.3%"}
{"smiles": "CCc1ccc(NC(=O)CSc2nnc(-c3cnccn3)n2Cc2ccco2)cc1", "activation": "-45.6%"}
{"smiles": "C=CCn1c(=NC(=O)c2ccc(S(=O)(=O)N3CCCC3)cc2)sc2cc(NC(C)=O)ccc21", "activation": "-51.1%"}
{"smiles": "O=S(=O)(NCc1ccccc1Br)c1ccccc1Br", "activation": "55.2% (active)"}
{"smiles": "CCOC(=O)CSc1nccc(N(C)C)c1C#N", "activation": "-9.86%"}
{"smiles": "Cc1[nH]c(=O)c(C(=O)/C=C/c2ccccc2)c2c1CCCC2", "activation": "-53.2%"}
{"smiles": "CC(C)Cc1nn2c(=O)cc(O)nc2s1", "activation": "-40.3%"}
{"smiles": "COc1ccc(C(=O)NN(C)c2nc(-c3ccccc3)cc(C)c2S(C)(=O)=O)cc1", "activation": "87.7% (active)"}
{"smiles": "N#Cc1ccc(-c2ccc(C3[C@@H]4CN(S(=O)(=O)c5ccc(F)cc5)C[C@H]3N4)cc2)cc1", "note": "(stereo not given in full)", "activation": "-58.1%"}
{"smiles": "COc1ccc(C#Cc2ccc([C@H]3[C@@H](CO)N4CCCCN(C(=O)Nc5ccccc5)C[C@H]34)cc2)cc1", "activation": "77.7% (active)"}
{"smiles": "CCOC(=O)c1c(-c2ccc(C)cc2C)csc1NC(=O)CSc1nnnn1C", "activation": "-46.2%"}
{"smiles": "COc1ccc(NC(=O)C2(C)Cc3c(-c4cccc(NC(C)=O)c4)ccnc3O2)cc1", "note": "(stereo not given)", "activation": "71.2% (active)"}
{"smiles": "CC(C)C(OC(=O)c1cccs1)C(=O)NC1CCCCC1", "note": "(stereo not given)", "activation": "90.6% (active)"}
{"smiles": "CCn1c(/C=C/c2ccc([N+](=O)[O-])o2)nc2ccccc2c1=O", "activation": "149% (active)"}
{"smiles": "Cc1oc2c(c1C(=O)N1CCOCC1)C(=O)c1ccccc1C2=O", "activation": "-42.9%"}
{"smiles": "CC[C@H]1CN2CCc3cc(OC)c(OC)cc3[C@@H]2C[C@@H]1C[C@H]1NCCc2cc(OC)c(OC)cc21", "activation": "-83.7%"}
{"smiles": "c1ccc2c(-c3nn4nnnc4c4ccccc34)cccc2c1", "activation": "71% (active)"}
{"smiles": "O=S(=O)(c1ccc(Br)cc1)n1ccc2ccccc21", "activation": "-40.2%"}
{"smiles": "Cc1ccc(-c2c[n+](CC(=O)Nc3ccccc3)c3n2CCC3)cc1", "activation": "-43.3%"}
{"smiles": "CCOC(=O)c1ccc2[nH]c(C)c(CN3CCN(C)CC3)c(=O)c2c1", "activation": "-59.3%"}
{"smiles": "CCOC(=O)c1c(NC(=O)CSc2cn(CC)c3ccccc23)sc2c1CCC2", "activation": "67.2% (active)"}
{"smiles": "N#Cc1c(N)nc2c3c(sc(=N)c2c1N)NC(=O)CC3c1ccccc1Cl", "note": "(stereo not given)", "activation": "67.8% (active)"}
{"smiles": "CN1/C(=C\\C(=O)c2oc3ccccc3c2N)C(C)(C)c2ccccc21", "activation": "-86.9%"}
{"smiles": "O=C(NC1=CC(=O)c2ccccc2C1=O)c1ccccc1", "activation": "-80.8%"}
{"smiles": "Cc1noc(C)c1S(=O)(=O)N(C)C[C@H]1Oc2ccc(NS(=O)(=O)c3cccs3)cc2C(=O)N([C@H](C)CO)C[C@H]1C", "activation": "-48%"}
{"smiles": "CC(C)(C)c1cc(C(=O)N/N=C/c2ccc([N+](=O)[O-])s2)n[nH]1", "activation": "80.1% (active)"}
{"smiles": "COCC(=O)Nc1ccc2c(c1)OC[C@@H](C)N(CCc1ccccc1)C[C@H](C)[C@@H](OC)CN(C)C2=O", "activation": "-52.2%"}
{"smiles": "COCC(=O)Nc1ccc2c(c1)OC[C@H](C)N(C(=O)c1ccccc1F)C[C@H](C)[C@H](OC)CN(C)C2=O", "activation": "-42.9%"}
{"smiles": "CN(C)c1ccc(-n2cccc2/C=N/n2cnnc2)cc1", "activation": "-55.5%"}
{"smiles": "C[C@@H]1CCCCO[C@@H](CN(C)CC2CC2)[C@H](C)CN([C@H](C)CO)C(=O)c2cc(NS(=O)(=O)c3ccccc3)ccc2O1", "activation": "-56.4%"}
{"smiles": "Cc1cc(C)n(-c2nc(O)cc(=O)[nH]2)n1", "activation": "-36.3%"}
{"smiles": "O=S(=O)(O)c1nc2ccccc2n1Cc1ccc(Cl)cc1", "activation": "-47.2%"}
{"smiles": "Cc1cc(C)c2c(-n3cccc3)c(C(=O)NNS(=O)(=O)c3ccc(F)cc3)sc2n1", "activation": "132% (active)"}
{"smiles": "N#Cc1ccc(-c2ccc([C@@H]3[C@H]4CNC[C@@H]3N4Cc3ccc4c(c3)OCO4)cc2)cc1", "activation": "-48.1%"}
{"smiles": "COCCNC(=O)CSc1nc2c(n1-c1ccccc1)CCCC2", "activation": "-43.7%"}
